The results in this text go back to ChEMBL document CHEMBL4229344 (Eur J Med Chem, 2018).

Activity calls are given as the source filed them. No cut-off for these calls is given here.

Data set [1] concerns the target Ribosomal protein S6 kinase alpha-4 (Homo sapiens) (UniProt O75676). The data set can be described thus: Binding affinity to wild-type human partial length C-terminal RPS6KA4 kinase domain 2 (M375 to T705 residues) expressed in mammalian expression system assessed as residual binding level at 1 uM by Kinomescan method relative to control.
Data set [2] in a line: Apparent clearance in Sprague-Dawley rat at 10 mg/kg, po. Conditions: in vivo, read-out: CL(app) (converted). Format: ADME, organism-based.
In data set [3] the target is Serine/threonine-protein kinase 25 (Homo sapiens) (UniProt O00506). In words: Binding affinity to wild-type human partial length YSK1 (V14 to H295 residues) expressed in bacterial expression system assessed as residual binding level at 1 uM by Kinomescan method relative to control.
Serine/threonine-protein kinase 25 (Homo sapiens), sequence (O00506 whole entry, looked up, the tested form may be a part): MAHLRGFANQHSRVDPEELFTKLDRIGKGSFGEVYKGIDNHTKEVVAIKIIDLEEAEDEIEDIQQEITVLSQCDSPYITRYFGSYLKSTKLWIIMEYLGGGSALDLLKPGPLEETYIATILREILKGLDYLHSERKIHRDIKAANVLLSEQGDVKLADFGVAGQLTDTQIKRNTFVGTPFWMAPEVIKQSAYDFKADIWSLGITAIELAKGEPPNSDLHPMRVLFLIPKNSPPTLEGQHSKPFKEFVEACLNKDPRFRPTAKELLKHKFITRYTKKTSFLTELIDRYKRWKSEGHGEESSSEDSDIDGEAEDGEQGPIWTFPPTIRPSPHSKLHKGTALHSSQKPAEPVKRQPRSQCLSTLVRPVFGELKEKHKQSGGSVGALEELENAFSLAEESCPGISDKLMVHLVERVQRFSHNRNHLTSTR
For data set [4], the target named is Dual specificity mitogen-activated protein kinase kinase 6 (Homo sapiens) (UniProt P52564). The data set can be described thus: Binding affinity to wild-type human partial length MEK6 (K36 to D334 residues) expressed in bacterial expression system assessed as residual binding level at 1 uM by Kinomescan method relative to control.
Dual specificity mitogen-activated protein kinase kinase 6 (Homo sapiens), sequence (P52564 whole entry, the tested form may be a part): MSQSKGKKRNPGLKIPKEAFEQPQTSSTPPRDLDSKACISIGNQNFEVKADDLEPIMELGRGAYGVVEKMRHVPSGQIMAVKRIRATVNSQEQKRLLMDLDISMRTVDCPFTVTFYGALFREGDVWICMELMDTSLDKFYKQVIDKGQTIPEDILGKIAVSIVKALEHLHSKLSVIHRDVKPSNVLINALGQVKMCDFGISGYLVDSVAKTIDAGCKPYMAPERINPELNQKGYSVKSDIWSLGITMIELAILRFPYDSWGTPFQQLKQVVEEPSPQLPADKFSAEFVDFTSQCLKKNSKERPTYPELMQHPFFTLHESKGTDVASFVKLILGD
Data set [5] deals with Atypical kinase COQ8B, mitochondrial (Homo sapiens) (UniProt Q96D53). In words: Binding affinity to wild-type human full length ADCK4 (M1 to S544 residues) expressed in bacterial expression system assessed as residual binding level at 1 uM by Kinomescan method relative to control. An outline of the steps: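 KINOMEscan competition binding against 468 purified kinases/mutants, test compound at 1 µM; residual binding relative to control.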

The target in data set [6] is Protein-tyrosine kinase 2-beta (Homo sapiens) (UniProt Q14289). In words: Binding affinity to wild-type human full length PYK2 (M1 to E967 residues) expressed in bacterial expression system assessed as residual binding level at 1 uM by Kinomescan method relative to control. An outline of the steps:
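Single-concentration KINOMEscan (DiscoverX) binding screen at 1 μM against a panel of 468 purified kinases and mutants. The read-out is binding relative to control.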

For data set [7], the system named is NCI-H1703. The data set can be described thus: Cell cycle arrest in human NCI-H1703 cells assessed as accumulation at G0/G1 phase at 0.3 to 10 uM after 72 hrs in presence of PDGF-AA by propidium iodide/RNase staining-based flow cytometric analysis. Format: functional. An outline of the steps: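 Cells treated with compound or DMSO for the stated periods, fixed overnight in 70% cold ethanol at −20 °C, stained with PI/RNase buffer, then analysed by flow cytometry for cell-cycle distribution. For NCI-H1703 stimulation, PDGF AA was used at 100 ng/mL.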
A general note: Flow cytometry measures light scatter and fluorescence of single cells or particles in a stream.

In data set [8] the test system is Epidermal growth factor receptor (Homo sapiens), P00533 [G719S]. The data set can be described thus: Binding affinity to human partial length EGFR G719S mutant (R669 to V1011 residues) expressed in bacterial expression system assessed as residual binding level at 1 uM by Kinomescan method relative to control. Summed up: (§1)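 Kinome-wide single-concentration binding screen (KINOMEscan) at 1 μM against a panel of 468 purified kinases and mutants. Read-out is relative binding of each kinase compared with control. Selectivity across the panel was summarised as an S(10) score.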

In data set [9] the target is Platelet-derived growth factor receptor alpha (Homo sapiens, UniProt P16234). The data set can be described thus: Inhibition of PDGFRalpha in human EOL-1 cells assessed as decrease in STAT5 phosphorylation at Y694 residue up to 300 nM after 2 hrs by Western blot analysis. Format: cell-based. A general note: A western blot detects proteins with antibodies after separation by electrophoresis.

The subject of data set [10] is Epidermal growth factor receptor (Homo sapiens), P00533 [UNDEFINED MUTATION]. In words: Binding affinity to human partial length EGFR L747-S752del/P753S mutant expressed in bacterial expression system assessed as residual binding level at 1 uM by Kinomescan method relative to control. Summed up:
as §1

The target in data set [11] is Phosphatidylinositol 4,5-bisphosphate 3-kinase catalytic subunit delta isoform (Homo sapiens) (UniProt O00329). In words: Binding affinity to wild-type human partial length PIK3CD (R108 to Q1044 residues) expressed in mammalian expression system assessed as residual binding level at 1 uM by Kinomescan method relative to control.
In data set [12] the target is Serine/threonine-protein kinase MARK2 (Homo sapiens) (UniProt Q7KZI7). The data set can be described thus: Binding affinity to wild-type human partial length MARK2 (M1 to R450 residues) expressed in bacterial expression system assessed as residual binding level at 1 uM by Kinomescan method relative to control. An outline of the steps:
(§2)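 Kinome-wide competition binding screen against a panel of 468 purified kinases/mutants, with the test compound at a single concentration of 1 μM. Read-out is the relative binding activity of each kinase in the presence of compound.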

The target of data set [13] is Proto-oncogene tyrosine-protein kinase ROS (Homo sapiens) (UniProt P08922). The data set can be described thus: Binding affinity to wild-type human partial length ROS1 (A1921 to N2240 residues) expressed in bacterial expression system assessed as residual binding level at 1 uM by Kinomescan method relative to control.
Data set [14] concerns the target Tyrosine-protein kinase FRK (Homo sapiens) (UniProt P42685). In words: Binding affinity to wild-type human partial length FRK (A215 to F503 residues) expressed in bacterial expression system assessed as residual binding level at 1 uM by Kinomescan method relative to control. An outline of the steps:
as §2

Data set [15] addresses Fibroblast growth factor receptor 4 (Homo sapiens) (UniProt P22455). The data set can be described thus: Binding affinity to wild-type human partial length FGFR4 (G402 to E713 residues) expressed in bacterial expression system assessed as residual binding level at 1 uM by Kinomescan method relative to control. Summed up: as §2
Data set [16] concerns the target Rho-associated protein kinase 2 (Homo sapiens) (UniProt O75116). In words: Binding affinity to wild-type human partial length ROCK2 (M1 to T431 residues) expressed in mammalian expression system assessed as residual binding level at 1 uM by Kinomescan method relative to control.
The target of data set [17] is Protein kinase C delta type (Homo sapiens) (UniProt Q05655). The data set can be described thus: Binding affinity to wild-type human partial length PRKCD (Q328 to D676 residues) expressed in bacterial expression system assessed as residual binding level at 1 uM by Kinomescan method relative to control. An outline of the steps: (§3)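 KINOMEscan competition binding against a panel of 468 purified kinases/mutants, compound tested at 1 μM; readout is relative binding activity versus control.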

Data set [18] concerns the target Serine/threonine-protein kinase Sgk3 (Homo sapiens) (UniProt Q96BR1). The data set can be described thus: Binding affinity to wild-type human partial length SGK3 (M119 to L496 residues) expressed in mammalian expression system assessed as residual binding level at 1 uM by Kinomescan method relative to control. An outline of the steps: as §3
For data set [19], the target named is Ribosomal protein S6 kinase alpha-3 (Homo sapiens) (UniProt P51812). The data set can be described thus: Binding affinity to wild-type human partial length N-terminal RSK2 kinase domain 1 (M1 to D394 residues) expressed in mammalian expression system assessed as residual binding level at 1 uM by Kinomescan method relative to control.
Ribosomal protein S6 kinase alpha-3 (Homo sapiens), sequence (P51812 whole entry, the tested form may be a part): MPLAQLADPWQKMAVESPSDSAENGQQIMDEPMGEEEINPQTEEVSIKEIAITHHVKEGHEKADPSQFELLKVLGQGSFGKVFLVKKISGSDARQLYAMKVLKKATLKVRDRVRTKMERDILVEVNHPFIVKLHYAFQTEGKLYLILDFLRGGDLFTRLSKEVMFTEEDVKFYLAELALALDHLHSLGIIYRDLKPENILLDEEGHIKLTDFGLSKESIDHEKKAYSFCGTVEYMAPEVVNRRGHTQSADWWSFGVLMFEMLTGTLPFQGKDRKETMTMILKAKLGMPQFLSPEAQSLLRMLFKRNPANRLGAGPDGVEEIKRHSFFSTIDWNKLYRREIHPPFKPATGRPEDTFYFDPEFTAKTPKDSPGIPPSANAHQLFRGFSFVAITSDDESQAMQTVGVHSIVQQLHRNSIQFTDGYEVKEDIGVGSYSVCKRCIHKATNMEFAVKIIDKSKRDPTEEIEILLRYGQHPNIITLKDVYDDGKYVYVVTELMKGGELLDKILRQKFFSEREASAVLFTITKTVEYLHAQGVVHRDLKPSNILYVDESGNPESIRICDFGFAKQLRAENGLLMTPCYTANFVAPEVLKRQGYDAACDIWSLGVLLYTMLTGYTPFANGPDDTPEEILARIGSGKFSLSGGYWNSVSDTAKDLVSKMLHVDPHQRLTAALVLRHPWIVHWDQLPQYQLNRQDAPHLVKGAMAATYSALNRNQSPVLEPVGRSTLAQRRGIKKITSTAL
Data set [20] deals with NCI-H1703. In words: Induction of apoptosis in human NCI-H1703 cells assessed as cleaved caspase3 expression level at 0.3 to 10 uM after 72 hrs by Western blot analysis. Format: functional, cell-based. An outline of the steps:
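Cells exposed to compound or DMSO for the stated periods, then lysed and immunoblotted for PARP and caspase-3 cleavage, with β-actin as loading control. NCI-H1703 stimulation used PDGF AA at 100 ng/mL.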

The target of data set [21] is Tyrosine-protein kinase Fer (Homo sapiens) (UniProt P16591). In words: Binding affinity to wild-type human partial length FER (S542 to T822 residues) expressed in bacterial expression system assessed as residual binding level at 1 uM by Kinomescan method relative to control.

Fibroblast growth factor receptor 4 (Homo sapiens), sequence (P22455 22-802 limits assumed): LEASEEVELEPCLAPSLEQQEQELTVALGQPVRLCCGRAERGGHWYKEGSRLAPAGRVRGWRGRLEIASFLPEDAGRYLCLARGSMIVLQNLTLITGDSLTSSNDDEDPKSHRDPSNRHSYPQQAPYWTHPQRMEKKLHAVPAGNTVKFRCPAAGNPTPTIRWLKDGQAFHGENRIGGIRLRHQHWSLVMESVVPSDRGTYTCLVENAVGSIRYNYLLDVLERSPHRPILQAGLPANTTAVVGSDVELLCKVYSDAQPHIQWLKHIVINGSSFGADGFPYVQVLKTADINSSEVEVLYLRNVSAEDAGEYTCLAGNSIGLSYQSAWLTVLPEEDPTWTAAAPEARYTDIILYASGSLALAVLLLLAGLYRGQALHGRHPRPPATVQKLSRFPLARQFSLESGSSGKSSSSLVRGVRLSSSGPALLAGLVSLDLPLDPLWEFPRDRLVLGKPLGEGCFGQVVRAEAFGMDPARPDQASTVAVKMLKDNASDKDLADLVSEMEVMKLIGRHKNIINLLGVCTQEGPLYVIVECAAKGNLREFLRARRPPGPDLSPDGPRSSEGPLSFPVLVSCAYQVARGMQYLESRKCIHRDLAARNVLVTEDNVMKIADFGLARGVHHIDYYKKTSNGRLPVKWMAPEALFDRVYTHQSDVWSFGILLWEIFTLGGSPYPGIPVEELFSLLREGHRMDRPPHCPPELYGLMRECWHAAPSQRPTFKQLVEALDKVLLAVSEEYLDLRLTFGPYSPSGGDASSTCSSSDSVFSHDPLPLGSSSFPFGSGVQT
Serine/threonine-protein kinase Sgk3 (Homo sapiens), sequence (Q96BR1 whole entry, the tested form may be a part): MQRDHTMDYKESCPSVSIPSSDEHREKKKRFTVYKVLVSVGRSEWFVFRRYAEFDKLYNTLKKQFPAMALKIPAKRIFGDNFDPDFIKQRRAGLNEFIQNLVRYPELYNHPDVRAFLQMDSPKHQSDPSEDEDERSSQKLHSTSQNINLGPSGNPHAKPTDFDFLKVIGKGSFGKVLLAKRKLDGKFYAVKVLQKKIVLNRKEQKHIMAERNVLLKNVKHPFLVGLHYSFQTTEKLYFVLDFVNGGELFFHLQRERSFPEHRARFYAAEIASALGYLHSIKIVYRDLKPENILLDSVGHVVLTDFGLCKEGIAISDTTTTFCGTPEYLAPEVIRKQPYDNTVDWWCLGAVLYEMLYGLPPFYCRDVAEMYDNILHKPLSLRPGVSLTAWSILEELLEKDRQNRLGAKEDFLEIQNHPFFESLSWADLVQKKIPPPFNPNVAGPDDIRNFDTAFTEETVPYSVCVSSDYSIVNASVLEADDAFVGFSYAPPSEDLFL
Protein-tyrosine kinase 2-beta (Homo sapiens), sequence (Q14289 whole entry, looked up, the tested form may be a part): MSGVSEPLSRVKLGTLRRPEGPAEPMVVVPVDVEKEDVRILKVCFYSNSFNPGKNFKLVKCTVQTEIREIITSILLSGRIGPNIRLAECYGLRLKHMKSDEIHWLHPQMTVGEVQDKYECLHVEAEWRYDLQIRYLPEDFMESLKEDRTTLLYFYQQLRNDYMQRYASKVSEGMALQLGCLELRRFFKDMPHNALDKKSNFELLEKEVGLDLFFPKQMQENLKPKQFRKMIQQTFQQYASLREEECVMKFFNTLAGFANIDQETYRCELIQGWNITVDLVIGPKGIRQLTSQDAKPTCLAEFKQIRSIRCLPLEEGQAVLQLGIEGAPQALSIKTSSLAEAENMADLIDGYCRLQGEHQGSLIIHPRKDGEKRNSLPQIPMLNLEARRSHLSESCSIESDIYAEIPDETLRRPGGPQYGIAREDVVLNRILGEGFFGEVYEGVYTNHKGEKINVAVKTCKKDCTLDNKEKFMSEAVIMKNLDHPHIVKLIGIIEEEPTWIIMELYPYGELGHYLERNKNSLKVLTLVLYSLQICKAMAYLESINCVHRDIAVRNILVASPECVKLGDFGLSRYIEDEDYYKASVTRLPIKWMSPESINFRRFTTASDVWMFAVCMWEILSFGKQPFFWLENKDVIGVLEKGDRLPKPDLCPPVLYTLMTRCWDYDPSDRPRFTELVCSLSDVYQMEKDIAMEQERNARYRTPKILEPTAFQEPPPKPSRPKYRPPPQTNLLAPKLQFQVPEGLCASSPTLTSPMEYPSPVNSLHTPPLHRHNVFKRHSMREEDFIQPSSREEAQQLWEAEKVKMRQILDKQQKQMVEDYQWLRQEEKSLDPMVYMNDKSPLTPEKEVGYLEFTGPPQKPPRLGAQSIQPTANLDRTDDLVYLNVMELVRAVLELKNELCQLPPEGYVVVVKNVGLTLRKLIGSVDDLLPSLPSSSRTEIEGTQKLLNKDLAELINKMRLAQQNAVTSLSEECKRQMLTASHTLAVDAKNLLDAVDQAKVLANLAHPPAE
Serine/threonine-protein kinase MARK2 (Homo sapiens), sequence (Q7KZI7 whole entry, the tested form may be a part): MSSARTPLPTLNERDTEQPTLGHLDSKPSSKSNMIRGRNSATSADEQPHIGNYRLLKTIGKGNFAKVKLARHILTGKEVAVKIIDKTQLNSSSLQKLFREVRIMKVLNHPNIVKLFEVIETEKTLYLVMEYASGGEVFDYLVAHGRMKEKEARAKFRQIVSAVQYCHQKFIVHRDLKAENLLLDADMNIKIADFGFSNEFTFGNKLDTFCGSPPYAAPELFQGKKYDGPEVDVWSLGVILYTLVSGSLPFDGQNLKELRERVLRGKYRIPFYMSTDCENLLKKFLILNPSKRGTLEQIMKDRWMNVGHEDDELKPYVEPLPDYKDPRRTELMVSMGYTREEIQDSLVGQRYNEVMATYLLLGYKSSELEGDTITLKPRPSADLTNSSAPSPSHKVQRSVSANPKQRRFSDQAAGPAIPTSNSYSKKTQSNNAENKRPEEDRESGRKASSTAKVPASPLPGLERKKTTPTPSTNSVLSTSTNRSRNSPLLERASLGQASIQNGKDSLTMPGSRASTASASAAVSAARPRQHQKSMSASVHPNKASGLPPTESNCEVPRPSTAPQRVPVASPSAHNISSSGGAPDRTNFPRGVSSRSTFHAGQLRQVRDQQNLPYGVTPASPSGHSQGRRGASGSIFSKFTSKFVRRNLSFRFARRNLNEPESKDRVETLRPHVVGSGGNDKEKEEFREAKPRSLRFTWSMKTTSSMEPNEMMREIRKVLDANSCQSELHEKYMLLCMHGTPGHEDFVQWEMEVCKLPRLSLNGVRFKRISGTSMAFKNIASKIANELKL

Turning to `Cc1ccc(NC(=O)c2ccc(CN(CCN(C)C)C(=O)c3cccnc3)cc2)cc1Nc1nccc(-c2cccnc2)n1`, the Activity in data set [1] amounted to 100%; in data set [3], 100%; in data set [4], 100%; in data set [5], 94%; in data set [6] it was 99%; in [8] it was 85%. The Activity came out at 96% in [10]; 100% in data set [11]; 91% in data set [12]; 99% in data set [13]; 80% in data set [14]; 91% in [15]. Moreover, the Activity stood at 100% in data set [16]; 87% in data set [17]; 92% in [18]; 100% in data set [19]; 100% in [21]. For the same compound, the CL/F in [2] was 1450 mL/min/kg. Further, the result in the data set on NCI-H1703 [7] was Active. Besides, the inhibition entry in data set [9] is “Active”. Besides, in the data set on NCI-H1703 [20], the result was inactive.
